In PubChem BioAssay one finds GFP response vs DMSO, GFP response relative to DMSO and GFP response, % of DMSO data, which are given here for nine molecules.

The source made the active and inactive calls.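 How the source made its calls, unless noted: active means GFP response above 150% of the DMSO level; inconclusive means fewer than 70 events counted for a yeast strain; inactive means the rest.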

A short description of test [1]: hit retest on RPL19A-GFP reporter strain – cell-based, S. cerevisiae, flow cytometry, cherry picks, mother/daughter gates, confirmation (AID 2270;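 active means GFP response below 50% of the DMSO control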). Conditions: 3 h, at 10 µM, stronger effect = lower value, 100 = same GFP as DMSO wells. For orientation: Flow cytometry measures light scatter and fluorescence of single cells or particles in a stream.
Test [2] in a line: yeast TOR pathway reporter LAP4-GFP change – cell-based, cherry picks, flow cytometry, mother/daughter gates, confirmation (AID 2271;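 active means GFP response above 150% of the DMSO control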;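 further: ratio of sample to DMSO plate mean so 100% equals DMSO level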). Conditions: S. cerevisiae LAP4-GFP strain, 3 h, at 10 µM, stronger effect = higher value, 100 means same as DMSO control. The essentials:
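Material: Alexa Fluor 633-labelled Saccharomyces cerevisiae GFP-fusion strain, single-plex | Amount: Yeast cells seeded at OD600 of 0.2 | Buffer or medium: SC growth medium | Schedule: 3 h exposure, 30 °C | Measured by: HT flow cytometry, GFP fluorescence channel | Evaluation: % GFP response vs DMSO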

Test [3] in a line: TOR pathway reporter MEP2-GFP, retest of hits – S. cerevisiae, flow cytometry GFP, cherry picks, confirmation (AID 2272;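 active means GFP response above 150% of the DMSO control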;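 further: ratio of well signal to plate DMSO mean so 100% equals DMSO level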). To be noted: S. cerevisiae MEP2-GFP strain, 3 h, at 10 µM, stronger effect = higher value.
The nature of test [4]: yeast AGP1-GFP fluorescence change, single-dose – cell-based, flow cytometry, S. cerevisiae, cherry picks, confirmation (AID 2273).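 Further: median GFP channel fluorescence over the whole cell population gate.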 Conditions: S. cerevisiae AGP1-GFP strain, 3 h, at 10 µM.
Test [5] is described as follows: TOR pathway CIT2 reporter hit retest – S. cerevisiae, GFP fusion, cherry picks, mother/daughter gates, confirmation (AID 2274). Conditions: S. cerevisiae CIT2-GFP strain, flow cytometry, 3 h, at 10 µM, stronger effect = higher value.
Where [6] appears, read: measured here: daughter cell gate.
Where [7] appears, read: measured here: mother cell gate.
The mark [8] stands for this setting: measured here: daughter cell gate response.
Setting [9] is: measured here: mother cell gate response.

With `O=C(c1c(F)cccc1F)N1CCN(c2ccccc2F)CC1`, the GFP response vs DMSO in test [1] is 99.4% (inactive); in test [1] (setting [6]) it was 99.1%; in test [1] (setting [7]) it was 98.4%; in test [3], 100% (inactive). Also, the GFP response relative to DMSO in test [2] is 103% (inactive); in test [2] (setting [8]), 102%; in test [2] (setting [9]) it was 103%. The GFP response, % of DMSO was 92.1% (inactive) in test [4], 107% (inactive) in test [5], 106% in test [5] (setting [6]) and 106% in test [5] (setting [7]).
For the molecule `Cc1cccc(C(=O)NNC(=S)NC(=O)c2ccccc2)c1`, the GFP response vs DMSO was 107% (inactive) in test [1], 110% in test [1] (setting [6]), 105% in test [1] (setting [7]) and 109% (inactive) in test [3]. The GFP response relative to DMSO is 122% (inactive) in test [2], 117% in test [2] (setting [8]) and 128% in test [2] (setting [9]). For the same molecule, the GFP response, % of DMSO was 102% (inactive) in test [4], 105% (inactive) in test [5], 116% in test [5] (setting [6]) and 99.7% in test [5] (setting [7]).
On to `CC(C)C(=O)Nc1ccc(NC(=O)c2cc3ccccc3o2)cc1`, for which the GFP response vs DMSO in test [1] was 99.6% (inactive); in test [1] (setting [6]), 100%; in test [1] (setting [7]), 98.6%; in test [3], 99.3% (inactive). In addition, the GFP response relative to DMSO in test [2] was 102% (inactive); in test [2] (setting [8]), 101%; in test [2] (setting [9]), 102%. The GFP response, % of DMSO in test [4] is 99.1% (inactive); in test [5], 100% (inactive); in test [5] (setting [6]), 97.6%; in test [5] (setting [7]), 100%.
Consider `O=C(O)CSc1nnc(-c2ccncc2)n1CCc1ccccc1`, for which the GFP response vs DMSO in test [1] was 98.2% (inactive); in test [1] (setting [6]), 98.4%; in test [1] (setting [7]), 100%; in test [3], 100% (inactive). The GFP response relative to DMSO was 102% (inactive) in test [2], 98.7% in test [2] (setting [8]) and 103% in test [2] (setting [9]). Further, the GFP response, % of DMSO in test [4] was 98.3% (inactive); in test [5], 91.3% (inactive); in test [5] (setting [6]) it was 91.5%; in test [5] (setting [7]) it was 90.2%.
In the case of `CCCc1cc(N2CCN(c3ccccn3)CC2)n2nc(C)c(-c3ccccc3)c2n1`, the GFP response vs DMSO in test [1] is 104% (inactive); in test [1] (setting [6]), 101%; in test [1] (setting [7]), 104%; in test [3] it was 160% (inactive). Also, the GFP response relative to DMSO was 142% (inactive) in test [2], 147% in test [2] (setting [8]) and 140% in test [2] (setting [9]). The GFP response, % of DMSO in test [4] was 109% (inactive); in test [5] it was 153% (active); in test [5] (setting [6]), 154%; in test [5] (setting [7]), 148%.
Consider `COc1ccc([N+](=O)[O-])c(S(=O)(=O)c2ccc(Cl)cc2)n1`, for which the GFP response vs DMSO was 84.5% (inactive) in test [1], 54.7% in test [1] (setting [6]), 74.7% in test [1] (setting [7]) and 136% (inactive) in test [3]. Further, the GFP response relative to DMSO is 333% (active) in test [2], 173% in test [2] (setting [8]) and 309% in test [2] (setting [9]). Further, the GFP response, % of DMSO in test [4] is 131% (inactive); in test [5] it was 93.4% (inactive); in test [5] (setting [6]), 100%; in test [5] (setting [7]) it was 78.8%.
With `CCN(CC)CCN(C(=O)c1ccc2c(c1)CCCC2)c1nc2cc(OC)c(OC)cc2s1`, the GFP response vs DMSO is 94.1% (inactive) in test [1], 96% in test [1] (setting [6]), 94.1% in test [1] (setting [7]) and 97.5% (inactive) in test [3]. For the same molecule, the GFP response relative to DMSO in test [2] is 98.8% (inactive); in test [2] (setting [8]) it was 99.3%; in test [2] (setting [9]) it was 95.6%. Besides, the GFP response, % of DMSO in test [4] was 101% (inactive); in test [5], 99.3% (inactive); in test [5] (setting [6]), 102%; in test [5] (setting [7]), 98%.
As for `CC(=O)Nc1ccc(NC(=O)CSc2ncc(C(=O)Nc3ccccc3)c(=O)n2C)cc1`, the GFP response vs DMSO in test [1] is 96.6% (inactive); in test [1] (setting [6]), 97.1%; in test [1] (setting [7]), 99.1%; in test [3] it was 96.8% (inactive). The values for the GFP response relative to DMSO in test [2], in test [2] (setting [8]) and in test [2] (setting [9]) were 97% (inactive), 97.5% and 97.3%, respectively. Also, the GFP response, % of DMSO is 103% (inactive) in test [4], 105% (inactive) in test [5], 103% in test [5] (setting [6]) and 104% in test [5] (setting [7]).
For `COc1ccc(-c2noc(CCCC(=O)NCCc3ccccc3)n2)cc1OC`, the GFP response vs DMSO in test [1] was 99.3% (inactive); in test [1] (setting [6]) it was 97.3%; in test [1] (setting [7]), 97.3%; in test [3], 103% (inactive). In addition, the figures for the GFP response relative to DMSO in test [2], in test [2] (setting [8]) and in test [2] (setting [9]) were 100% (inactive), 101% and 101%, respectively. Further, the GFP response, % of DMSO in test [4] was 100% (inactive); in test [5], 101% (inactive); in test [5] (setting [6]), 101%; in test [5] (setting [7]), 100%.
